{"data": "Measured values of several laboratories", "MAP2K6": "Dual specificity mitogen-activated protein kinase kinase 6 (MAP2K6, Homo sapiens, UniProt P52564)", "note": "Each line is one published result; the experiments were not run side by side."}
{"SMILES": "CC(C)(C)c1cc(C=C(C#N)C#N)cc(Br)c1O", "target": "MAP2K6", "read-out": "enzyme activity", "mode": "inhibitor", "concentration": "0.5 µM", "measurement": "remaining activity", "value": "107%"}
{"SMILES": "COc1ncccc1-c1cnn2ccc(N3CCN(C(=O)OC(C)C)CC3)nc12", "target": "MAP2K6", "read-out": "binding", "technique": "competition with immobilised ligand", "concentration": "1 µM", "measurement": "remaining binding", "value": "56%"}
{"SMILES": "N#CC1(c2ccccn2)CCN(Cc2cc(C(=O)O)c(=O)n3ccccc23)CC1", "target": "MAP2K6", "read-out": "cell-free assay", "technique": "competition with immobilised ligand", "concentration": "1 µM", "measurement": "remaining binding", "value": "99%"}
{"SMILES": "Cn1cc(-c2cccc(N3CCc4c(sc5c4CC(C)(C)C5)C3=O)c2CO)cc(Nc2ccncn2)c1=O", "target": "Dual specificity mitogen-activated protein kinase kinase 6 (MAP2K6, Homo sapiens, UniProt P52564, S207E/T211E)", "read-out": "enzyme activity", "mode": "inhibitor", "concentration": "1 µM", "measurement": "inhibition", "value": "-4%"}
{"SMILES": "Cn1cncc1[C@](O)(COc1ccc(C#N)cc1-c1ccc(OC(F)(F)F)cc1)c1ccc(C#N)cc1", "target": "MAP2K6", "read-out": "cell-free assay", "technique": "competition with immobilised ligand", "concentration": "1 µM", "measurement": "remaining binding", "value": "76%"}
{"SMILES": "O=c1[nH]c2ccccc2n1C1CCN(Cc2ccc(-c3[nH]c4cc5ncnc5cc4nc3-c3ccccc3)cc2)CC1", "target": "MAP2K6", "read-out": "cell-free assay", "concentration": "0.5 µM", "measurement": "remaining signal", "value": "101%"}
{"SMILES": "Nc1ncc(-c2nc(N3CCOCC3)nc(N3CCOCC3)n2)c(C(F)F)n1", "target": "MAP2K6", "read-out": "binding", "technique": "competition with immobilised ligand", "concentration": "10 µM", "measurement": "remaining binding", "value": "92%"}
{"SMILES": "Cc1nn(C)cc1-c1nc2c(N3CCN(Cc4ccc(Cl)cc4)CC3)c(Cl)cnc2[nH]1", "target": "MAP2K6", "read-out": "binding", "technique": "competition with immobilised ligand", "concentration": "1 µM", "measurement": "remaining binding", "value": "73%"}
{"SMILES": "Cn1cc(-c2cc(F)cc(N3CCn4c(cc5c4CCCC5)C3=O)c2CO)cc(Nc2ccc(N3CCN(C4COC4)CC3)cn2)c1=O", "target": "MAP2K6", "read-out": "enzyme activity", "mode": "inhibitor", "concentration": "0.1 µM", "measurement": "inhibition", "value": "4%"}
